Measured values: ChEMBL document CHEMBL4371075, “α-Amino Diphenyl Phosphonates as Novel Inhibitors of Escherichia coli ClpP Protease” (J Med Chem, 2019)
Calls of active or inactive are those of the source. No cut-off for these calls is given here.

Experiments:
[1] = system: HepG2; assay: Cytotoxicity against human HepG2 cells after 48 hrs by CellTiter-Glo assay; format: cell-based; details: HepG2, 48 h
Outline: (§1)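 Human cells seeded (2000 cells/well; A549 500 cells/well), 24 h at 37 °C, 5% CO2, then compounds added (final DMSO 1%), 1:3 dilution series from 100 µM, 48 h exposure. ATP read by CellTiter-Glo luminescence relative to DMSO-treated cells; DMSO (1%) negative and valinomycin (10 µM) positive controls; plates accepted at Z' > 0.5.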

[2] = biological target: alpha-chymotrypsin (Bos taurus, UniProt P00766); assay: Inhibition of bovine alpha-chymotrypsin assessed as residual activity at 200 uM relative to control; details: cattle, read-out: Activity
Outline: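 Bovine α-chymotrypsin (40 nM) with compound at 200 µM and Suc-LY-AMC (100 µM) in 150 mM NaCl, 10 mM CaCl2, 50 mM Tris-HCl, 0.05% Brij 35. AMC fluorescence read-out; residual activity relative to control without compound.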

[3] = biological target: ATP-dependent Clp protease proteolytic subunit (Escherichia coli (strain K12), UniProt P0A6G7); assay: Inhibition of Escherichia coli C-terminal His6-tagged ClpP expressed Escherichia coli SG1146a using Suc-LY-AMC as substrate preincubated for 10 mins followed by substrate addition and measured over 1 hr by fluorescence assay
Outline: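 ClpP at 625 nM with compound serial dilutions (1:3 or 1:2) in 100 mM NaCl, 100 mM Hepes pH 7.5, 0.05% Brij 35, preincubated 10 min at 30 °C. Suc-LY-AMC added (75 µM), fluorescence (ex 350/em 435 nm) tracked 1 h at 30 °C against DMSO vehicle (2% v/v).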

[4] = biological target: ATP-dependent Clp protease proteolytic subunit (Escherichia coli (strain K12)) (UniProt P0A6G7); assay: Inhibition of Escherichia coli C-terminal His6-tagged ClpP expressed Escherichia coli SG1146a at 200 uM using Suc-LY-AMC as substrate preincubated for 10 mins followed by substrate addition and measured over 1 hr by fluorescence assay relative to control
Outline: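 E. coli ClpP (625 nM) in 100 mM NaCl, 100 mM Hepes pH 7.5, 0.05% Brij 35, preincubated with compound (200 µM final, triplicates) 10 min at 30 °C. Suc-LY-AMC added (75 µM), fluorescence (ex 350/em 435 nm) followed over 1 h at 30 °C. Inhibition relative to 2% DMSO vehicle; Z-LY-CMK (200 µM) positive control; plates valid at Z' > 0.6.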

[5] = system: A549; assay: Cytotoxicity against human A549 cells after 48 hrs by CellTiter-Glo assay; format: cell-based; details: A549, 48 h; outline: as §1
[6] = system: HeLa; assay: Cytotoxicity against human HeLa cells after 48 hrs by CellTiter-Glo assay; format: cell-based; outline: as §1
[7] = system: Staphylococcus aureus; assay: Growth inhibition of Staphylococcus aureus ATCC 29213 at 100 uM measured after 24 hrs relative to control; format: functional; details: ATCC 29213, 24 h, read-out: GI
Outline: (§2)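 Single colony in saline, adjusted in MHB; final inoculum 5x10^5 CFU/mL, compound 100 µM in triplicate, 2% DMSO and ciprofloxacin controls. 37 °C, 500 rpm shaking; OD600 at time 0 and later time points to quantify growth.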

[8] = system: Escherichia coli; assay: Growth inhibition of tolC-deficient Escherichia coli JW5503 at 100 uM measured after 24 hrs relative to control; format: functional; details: JW5503, 24 h, read-out: GI; outline: as §2
[9] = system: Escherichia coli; assay: Growth inhibition of wild-type Escherichia coli BW25113 at 50 uM measured after 24 hrs in presence of efflux pump substrate PAbetaN relative to control; format: functional; details: BW25113, 24 h, read-out: GI
Outline: (§3)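 E. coli BW25-113 wild type or ΔclpP JW0427-1 grown with compound (50 µM) plus efflux pump substrate PAβN (25 µg/ml); growth inhibition read as OD600 at 24 h, 37 °C with shaking.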

[10] = system: Escherichia coli; assay: Growth inhibition of ClpP-deficient Escherichia coli JW0427-1 at 50 uM measured after 24 hrs in presence of efflux pump substrate PAbetaN relative to control; format: functional; details: JW0427-1, 24 h, read-out: GI; outline: as §3
[11] = system: Escherichia coli ClpP (C-terminal His6-tagged); assay: Selectivity index, ratio of EC50 for human A549 cells to IC50 for Escherichia coli C-terminal His6-tagged ClpP expressed Escherichia coli SG1146a; format: toxicity; details: read-out: Selectivity Index
[12] = biological target: ATP-dependent Clp protease proteolytic subunit (Escherichia coli (strain K12)) (UniProt P0A6G7); assay: Reversible binding affinity to Escherichia coli C-terminal His6-tagged ClpP expressed Escherichia coli SG1146a up to 320 uM measured after cessation of compound treatment by SPR analysis
Outline: (§4)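 His-tagged E. coli ClpP amine-coupled to chip (80 µg/mL in 10 mM sodium acetate pH 4). Running buffer 150 mM NaCl, 10 mM Hepes, 3 mM EDTA, 0.05% Tween-20, 3.2% DMSO; 20 µL/min, 6 min injection, up to 300 s dissociation; 2.5–320 µM range. Reference-channel subtracted, DMSO/bulk-shift corrected; return to baseline after injection end judged.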

[13] = system: Escherichia coli; assay: Growth inhibition of wild-type Escherichia coli BW25113 at 100 uM under nitric oxide stress condition measured at 1 hr time interval for 15 to 24 hrs in presence of DPTA NONOate; format: functional, organism-based
Outline: (§5)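 E. coli BW25-113 and isogenic ΔclpP JW0427-1, grown overnight in MHB, diluted 1:100 in M9 + 10 mM glucose to OD600 ~0.3; assayed at OD600 0.1 with compound 100 µM, with or without DPTA NONOate (2 mM) for NO stress. 37 °C, 500 rpm; OD600 hourly for 15 or 24 h; mean of three independent experiments ± standard deviation.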

[14] = system: Escherichia coli; assay: Growth inhibition of wild-type Escherichia coli BW25113 at 100 uM measured at 1 hr time interval for 15 to 24 hrs; format: functional, organism-based; outline: as §5
[15] = system: Escherichia coli; assay: Growth inhibition of ClpP-deficient Escherichia coli JW0427-1 at 100 uM under nitric oxide stress condition measured at 1 hr time interval for 15 to 24 hrs in presence of DPTA NONOate; format: functional, organism-based; outline: as §5
[16] = system: Escherichia coli; assay: Growth inhibition of ClpP-deficient Escherichia coli JW0427-1 at 100 uM measured at 1 hr time interval for 15 to 24 hrs; format: functional, organism-based; outline: as §5
[17] = biological target: ATP-dependent Clp protease proteolytic subunit (Escherichia coli (strain K12)) (UniProt P0A6G7); assay: Reversible binding affinity to Escherichia coli C-terminal His6-tagged ClpP expressed Escherichia coli SG1146a up to 80 uM measured after cessation of compound treatment by SPR analysis; outline: as §4

Chain of ATP-dependent Clp protease proteolytic subunit (P0A6G7 whole entry): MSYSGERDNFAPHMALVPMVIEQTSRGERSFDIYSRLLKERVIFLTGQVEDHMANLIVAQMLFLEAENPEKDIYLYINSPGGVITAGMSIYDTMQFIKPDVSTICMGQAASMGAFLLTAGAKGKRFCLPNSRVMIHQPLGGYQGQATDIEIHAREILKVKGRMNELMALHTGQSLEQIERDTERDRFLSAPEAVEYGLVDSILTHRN
Chain of ATP-dependent Clp protease proteolytic subunit (Escherichia coli (strain K12)) (P0A6G7 whole entry): as above

SMILES	EC50 [1]	activity at 200 µM [2]	IC50 [3]	inhibition [4]	EC50 [5]	EC50 [6]	inhibition of growth at 100 µM [7]	inhibition of growth at 100 µM [8]	inhibition of growth at 50 µM [9]	inhibition of growth at 50 µM [10]	selectivity ratio [11]	Activity [12]	growth inhibition (GI) [13]	growth inhibition (GI) [14]	growth inhibition (GI) [15]	growth inhibition (GI) [16]	Activity [17]
COC(=O)NC(c1ccc(C(=N)N)cc1)P(=O)(Oc1ccccc1)Oc1ccccc1 (centres undefined)	≥ 100 µM	≥ 100%	48.1 µM	93%	≥ 100 µM	≥ 100 µM	–	–	–	–	–	–	–	–	–	–	–
O=C(NC(CCc1ccc([N+](=O)[O-])cc1)P(=O)(Oc1ccccc1)Oc1ccccc1)OCc1ccccc1 (centres undefined)	≥ 100 µM	≥ 100%	13.1 µM	100%	≥ 100 µM	≥ 100 µM	–	–	–	–	–	–	–	–	–	–	–
N=C(N)N1CC(C(NC(=O)OCc2ccccc2)P(=O)(Oc2ccccc2)Oc2ccccc2)C1 (centres undefined)	≥ 100 µM	≥ 100%	71.3 µM	100%	≥ 100 µM	≥ 100 µM	99.9%	99%	–	–	–	–	–	–	–	–	–
C[C@H](NC(=O)[C@H](CO)NC(=O)c1cccs1)C(=O)NC(Cc1ccc(NC(=N)N)cc1)P(=O)(Oc1ccccc1)Oc1ccccc1 (some centres undefined)	≥ 100 µM	≥ 100%	49.5 µM	90%	≥ 100 µM	≥ 100 µM	–	–	–	–	–	–	–	–	–	–	–
N=C(N)c1ccc2cc(C(NC(=O)OCc3ccccc3)P(=O)(Oc3ccccc3)Oc3ccccc3)ccc2c1 (centres undefined)	28.3 µM	≥ 100%	79.7 µM	81%	25.6 µM	19.9 µM	–	98.9%	98.5%	99.4%	–	–	–	–	–	–	–
Nc1ccc(C(NC(=O)OCc2ccccc2)P(=O)(Oc2ccccc2)Oc2ccccc2)cc1 (centres undefined)	≥ 100 µM	≥ 100%	39.8 µM	96%	57.8 µM	≥ 100 µM	–	–	–	–	< 10	–	–	–	–	–	–
O=C(NC(c1ccc(NC(=O)C(F)(F)F)cc1)P(=O)(Oc1ccccc1)Oc1ccccc1)OCc1ccc2c(c1)OCO2 (centres undefined)	≥ 100 µM	46%	8.2 µM	93%	41.5 µM	≥ 100 µM	–	–	–	–	< 10	Active	–	–	–	–	–
O=C(NC(c1c[nH]c2ccc(Cl)cc12)P(=O)(Oc1ccccc1)Oc1ccccc1)OCc1ccccc1 (centres undefined)	10.5 µM	≥ 100%	100 µM	88%	5.9 µM	19.9 µM	–	–	–	–	–	–	–	–	–	–	–
Nc1cccc(C(NC(=O)OCc2ccccc2)P(=O)(Oc2ccccc2)Oc2ccccc2)c1 (centres undefined)	23.8 µM	17.9%	0.5 µM	100%	27.5 µM	≥ 100 µM	–	–	–	–	–	Active	Active	inactive	inactive	inactive	–
COc1cccc(C(NC(=O)OCc2ccccc2)P(=O)(Oc2ccccc2)Oc2ccccc2)n1 (centres undefined)	≥ 100 µM	≥ 100%	38 µM	100%	≥ 100 µM	≥ 100 µM	–	–	–	–	–	–	–	–	–	–	–
CN(C)c1ccc(C(NC(=O)OCc2ccccc2)P(=O)(Oc2ccccc2)Oc2ccccc2)cc1 (centres undefined)	28.4 µM	≥ 100%	0.6 µM	100%	65.6 µM	≥ 100 µM	–	–	–	–	–	Active	–	–	–	–	–
O=C(NC(Cc1ccc(C(F)(F)F)cc1)P(=O)(Oc1ccccc1)Oc1ccccc1)OCc1ccccc1 (centres undefined)	≥ 100 µM	93.9%	14.2 µM	100%	≥ 100 µM	≥ 100 µM	–	–	–	–	–	–	–	–	–	–	–
O=C(NC(c1ccc(N2CCNCC2)cc1)P(=O)(Oc1ccccc1)Oc1ccccc1)OCc1ccccc1 (centres undefined)	1.1 µM	≥ 100%	0.6 µM	100%	0.4 µM	8.6 µM	–	69.9%	–	–	–	–	–	–	–	–	Active
